From ChEMBL document CHEMBL1275291, “Design, synthesis and in vitro evaluation of antitubercular and antimicrobial activity of some novel pyranopyrimidines” (2010) come the findings set out here.

Values after ≈ are worked out from the molar mass of the structure shown.

Common to all, as to type: functional
The test system of experiment [1] is Mycobacterium tuberculosis. The experiment can be described thus: Antitubercular activity against Mycobacterium tuberculosis H37Rv ATCC 27294 by agar microdilution method. An outline of the steps:
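Twofold dilutions in Middlebrook 7H10 agar with OADC supplement, 3 mL per well in 24-well plates, in duplicate. Final concentrations 1000, 500, 250, 125 and 62.5. Known CFU of H37Rv culture dispensed on top of agar in a negative-pressure biosafety hood. Incubated at 37 °C in a CO2 incubator. MIC read as the lowest concentration completely inhibiting growth and colony formation.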

The test system of experiment [2] is Staphylococcus aureus. The experiment can be described thus: Antimicrobial activity against Staphylococcus aureus ATCC 25923 after 24 hrs by serial dilution method. Particulars: ATCC 25923, 24 h.
The subject of experiment [3] is Pseudomonas aeruginosa. The experiment can be described thus: Antimicrobial activity against Pseudomonas aeruginosa MTCC 441 after 24 hrs by serial dilution method. The settings on record: MTCC 441, 24 h.
Experiment [4] has as its system Streptococcus pyogenes. Nature of the experiment: Antimicrobial activity against Streptococcus pyogenes MTCC 443 after 24 hrs by serial dilution method. The settings on record: MTCC 443, 24 h.
Experiment [5] has as its system Aspergillus niger. Nature of the experiment: Antimicrobial activity against Aspergillus niger MTCC 282 after 24 hrs by serial dilution method.
In experiment [6] the test system is Escherichia coli. Nature of the experiment: Antimicrobial activity against Escherichia coli ATCC 25922 after 24 hrs by serial dilution method. The settings on record: ATCC 25922, 24 h.

Regarding `CO[C@H]1/C=C/O[C@@]2(C)Oc3c(C)c(O)c4c(O)c(c(/C=N/N5CCN(C)CC5)c(O)c4c3C2=O)NC(=O)/C(C)=C\C=C\[C@H](C)[C@H](O)[C@@H](C)[C@@H](O)[C@@H](C)[C@H](OC(C)=O)[C@@H]1C` [RIFAMPIN], the MIC (in general, the lowest concentration found to suppress growth) in experiment [1] stood at 40 µg/mL (≈ 48.6 µM).
As for `COc1ccc(C2C(C#N)=C(N)Oc3c2ccc2ccccc32)cc1` (stereo not given), the MIC came out at 500 µg/mL (≈ 1520 µM) in experiment [2]; 1000 µg/mL (≈ 3050 µM) in experiment [3]; 500 µg/mL (≈ 1520 µM) in experiment [4]; 500 µg/mL (≈ 1520 µM) in experiment [5] (MTCC 282, 24 h); 1000 µg/mL (≈ 3050 µM) in experiment [1]; 500 µg/mL (≈ 1520 µM) in experiment [6].
As for `O=C(O)c1cn(C2CC2)c2cc(N3CCNCC3)c(F)cc2c1=O` [CIPROFLOXACIN], the minimum inhibitory concentration (MIC) is 50 µg/mL (≈ 151 µM) in experiment [2], 50 µg/mL (≈ 151 µM) in experiment [4] and 25 µg/mL (≈ 75.4 µM) in experiment [6].
For the molecule `COc1ccc(C2C(C#N)=C(N)Oc3cc(O)ccc32)cc1` (stereo not given), the MIC worked out at 125 µg/mL (≈ 425 µM) in experiment [2]; 250 µg/mL (≈ 849 µM) in experiment [3]; 125 µg/mL (≈ 425 µM) in experiment [4]; 500 µg/mL (≈ 1700 µM) in experiment [5] (MTCC 282, 24 h); 250 µg/mL (≈ 849 µM) in experiment [1]; 250 µg/mL (≈ 849 µM) in experiment [6].
On to `COc1ccc(C2C(C#N)=C(N)Oc3ccccc32)cc1` (stereo not given), for which the minimum inhibitory concentration (MIC) was found to be 250 µg/mL (≈ 898 µM) in experiment [2]; 500 µg/mL (≈ 1800 µM) in experiment [3]; 250 µg/mL (≈ 898 µM) in experiment [4]; 1000 µg/mL (≈ 3590 µM) in experiment [5] (MTCC 282, 24 h); 500 µg/mL (≈ 1800 µM) in experiment [1]; 500 µg/mL (≈ 1800 µM) in experiment [6].
With `COc1ccc(C2c3ccc4cccnc4c3Oc3[nH]c(=O)nc(N)c32)cc1` (stereo not given), the MIC was found to be 62.5 µg/mL (≈ 168 µM) in experiment [2]; 125 µg/mL (≈ 336 µM) in experiment [3]; 125 µg/mL (≈ 336 µM) in experiment [4]; 250 µg/mL (≈ 671 µM) in experiment [5] (MTCC 282, 24 h); 125 µg/mL (≈ 336 µM) in experiment [6].
In the case of `COC1=CC(=O)C[C@@H](C)[C@]12Oc1c(Cl)c(OC)cc(OC)c1C2=O` [GRISEOFULVIN], in experiment [5] (MTCC 282, 24 h), 100 µg/mL (≈ 283 µM) was the least that counted as inhibitory (MIC).
In the case of `CC1(C)S[C@@H]2[C@H](NC(=O)[C@H](N)c3ccccc3)C(=O)N2[C@H]1C(=O)O` [AMPICILLIN], the MIC in experiment [2] is 100 µg/mL (≈ 286 µM); in experiment [3], 100 µg/mL (≈ 286 µM); in experiment [4], 250 µg/mL (≈ 715 µM); in experiment [6], 100 µg/mL (≈ 286 µM).
With `COc1ccc(C2C(C#N)=C(N)Oc3c2ccc2cccnc32)cc1` (stereo not given), the MIC was 125 µg/mL (≈ 380 µM) in experiment [2]; 250 µg/mL (≈ 759 µM) in experiment [3]; 125 µg/mL (≈ 380 µM) in experiment [4]; 500 µg/mL (≈ 1520 µM) in experiment [5] (MTCC 282, 24 h); 250 µg/mL (≈ 759 µM) in experiment [1]; 250 µg/mL (≈ 759 µM) in experiment [6].
Molecule NYSTATIN displayed an MIC in experiment [5] of 100 µg/mL.
`COc1ccc(C2C(C#N)=C(N)Oc3ccc4ccccc4c32)cc1` (stereo not given): the MIC amounted to 250 µg/mL (≈ 761 µM) in experiment [2]; 500 µg/mL (≈ 1520 µM) in experiment [3]; 250 µg/mL (≈ 761 µM) in experiment [4]; 1000 µg/mL (≈ 3050 µM) in experiment [5] (MTCC 282, 24 h); 1000 µg/mL (≈ 3050 µM) in experiment [1]; 150 µg/mL (≈ 457 µM) in experiment [6].
